Rows were chosen to be rich in hits. Some 3.5% of all compounds tested hit in one or more screens of this group.
RGS4 act: RGS4 potentiators or activators, primary screen, cell-based, HEK293 M3R inducible RGS4, calcium flux; carbachol calcium flux Fluo4; active compounds read low; B-score at 10 µM; actives 0.92% (n = 310,000); AID 463111, 2010;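 active = B-score of the integrated calcium signal more than 4 SD below the library mean, with starting fluorescence not abnormally high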;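 note: negative B-score means reduced calcium response which marks RGS4 activation or potentiation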
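System – HEK293 FlpIn-TREx cells, stable M3R, doxycycline-inducible RGS4 · Reagent – ECmax carbachol challenge · Times – compound preincubation 20 min at room temperature before agonist · Technique – Fluo4 fluorescence kinetic imaging of calcium · Measure – B score of integrated Fluo4 ratio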
MrgX1 agonist: agonists of human MrgX1 receptor, primary screen, HEK293 cells, Fluo-4 calcium flux. Fluo-4 calcium fluorescence, agonist mode; active compounds read high. B-score at 10 µM. actives 0.44% (n = 310,000). Mas-related G-protein coupled receptor member X1 (Homo sapiens), Q96LB2;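 active = calcium response B-score plate-corrected fluorescence ratio at least 3 library SD, with starting fluorescence B-score inside 5 SD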
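System: HEK293 cells stably expressing human MrgX1 receptor; Dosing: test compound in the initial addition of three; Schedule: overnight plating, then 30 min 37 °C plus 30 min room-temperature dye loading; Detection: kinetic calcium dye fluorescence, Fluo-4 NW; Controls: per-plate positive and negative controls for Z′ factor.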
RGS4 inh: RGS4 inhibitors, primary screen, cell-based, HEK293 M3R inducible RGS4, calcium flux. Regulator of G-protein signaling 4 (Homo sapiens), P49798. Fluo-4 calcium flux; active compounds read high; triggered by carbachol at its EC20. B-score at 10 µM. actives 0.45% (n = 310,000);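 active = B-score, a plate-corrected calcium signal, over three deviations above library mean, with baseline fluorescence within five deviations of library mean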;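 note: RGS4 expression induced by doxycycline in cells with stable M3 receptor; B-score is computed from the integrated fluorescence ratio over baseline after carbachol; higher B-score means a larger calcium signal and so more RGS4 inhibition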
Target sequence (P49798 whole entry, looked up): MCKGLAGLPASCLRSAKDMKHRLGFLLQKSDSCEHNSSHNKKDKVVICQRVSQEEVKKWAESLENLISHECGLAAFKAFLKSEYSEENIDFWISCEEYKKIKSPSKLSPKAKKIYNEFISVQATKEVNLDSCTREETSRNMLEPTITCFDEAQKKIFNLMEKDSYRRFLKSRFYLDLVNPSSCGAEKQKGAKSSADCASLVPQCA
MrgX1 antagonist: antagonists of human MrgX1 receptor, primary screen, HEK293 cells, Fluo-4 calcium flux; Mas-related G-protein coupled receptor member X1 (Homo sapiens), Q96LB2; BAM8-22 antagonism; active compounds read low; B-score at 10 µM; actives 1.3% (n = 310,000); AID 588676, 2011;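 active = calcium-response B-score plate-corrected more than 3 library SD below zero, starting fluorescence within 5 deviations, no agonist response on first addition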;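 note: peak minus trough fluorescence over baseline after final BAM8-22 challenge near maximal dose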
MrgX1 allo act: positive allosteric modulators of MrgX1, primary screen, HEK293 cells, Fluo-4 calcium flux | Mas-related G-protein coupled receptor member X1 (Homo sapiens), Q96LB2 | actives 0.63% (n = 310,000) | FDSS; active compounds read high | B-score at 10 µM;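 active = plate-corrected calcium response at least 3 library SD above typical, normal starting fluorescence, not activating the receptor alone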;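 note: compound read alongside a low EC10 to EC30 dose of BAM8-22 agonist; peak minus trough fluorescence over baseline measured at the second addition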
RGS4 act valid: reduced carbachol calcium response, RGS4-induced M3R cells, confirmation, RGS4 activator project, cell-based, HEK293 M3R/RGS4 inducible, calcium flux, duplicate; shares compounds with RGS4 act; carbachol calcium flux Fluo4; inhibition, % at 10 µM; actives 89% (n = 1,100);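 active = inhibition above 3 SD of the buffer control wells, cut at about 41% in these data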;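 note: signal is the integrated peak-minus-minimum Fluo4 fluorescence over baseline ratio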
RGS4 act ctr: activity in cells without induced RGS4 expression; AID 602283; inhibition, % at 10 µM; actives 82% (n = 1,100); shares compounds with RGS4 act; HEK293 M3R non-induced RGS4, Fluo4 calcium flux; after carbachol challenge at its EC90;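 active = inhibition exceeding 3 SD of buffer-only control wells, cut at about 26% in these data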;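 note: percent drop in integrated peak-minus-baseline over baseline Fluo4 ratio after carbachol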
Active calls of the source: *; i = inactive; . = no result shown.

SMILES | RGS4 act | MrgX1 agonist | RGS4 inh | MrgX1 antagonist | MrgX1 allo act | RGS4 act valid | RGS4 act ctr
CCC1CCc2c([nH]c3ccccc3c2=O)O1 (centres undefined) | i | i | i | i | i | . | .
Cc1ccc(-c2nnc(SCC(=O)NC(=O)Nc3ccc(C)cc3C)n2N)cc1 | i | i | i | i | i | . | .
CC(=O)Nc1cccc(NC(=O)c2cc(-c3cccnc3)nc3ccc(Cl)cc23)c1 | -8.6* | i | i | i | i | 46* | 0
OCCN(CCO)Cc1csc2ccccc12 | i | i | i | i | i | . | .
COc1cc2nc(CN3CCC(C(O)(c4ccccc4)c4ccccc4)CC3)[nH]c(=O)c2cc1OC | i | i | i | i | i | . | .
COc1ccc(C(CNC(=O)c2ccc(Cl)c(NC(=O)c3cccs3)c2)N2CCCC2)cc1 (centres undefined) | -12* | i | i | i | i | 89* | 52*
Cc1ccc(NC(=O)CN(C)S(=O)(=O)c2cccc3nsnc23)cc1C | i | i | i | i | i | . | .
CCCCNC(=S)N/N=C1\C(=O)c2cccc3cccc1c23 | i | i | i | i | i | . | .
Cc1nc(SCC(=O)N2CCN(c3ccccc3)CC2)c2oc3ccccc3c2n1 | -9.3* | i | i | i | i | 80* | 0
CC1CCN(C(=O)CSc2nnc3ccc(-c4cccnc4)nn23)CC1 | i | i | i | i | i | . | .
N#CC(C#N)=c1ccc2c(c1)N1C3=C(CCCC3)CC3CCCCC31N=2 (centres undefined) | -8.2* | i | i | i | i | 84* | 84*
Cc1cc(C)c2nc(-c3ccncc3)cc(C(=O)N3CCN(Cc4ccccc4Cl)CC3)c2c1 | -7.4* | i | i | i | i | . | .
CC1(C)CC(=O)C=C(NCc2cccc(C(F)(F)F)c2)C1 | -8.7* | i | i | i | i | 0 | 0
COc1ccc(CNCc2cn(-c3cccc(F)c3)nc2-c2ccc(C)o2)cc1 | i | i | i | i | i | . | .
O=S(=O)(NCc1cn2ccsc2n1)c1cccs1 | i | i | i | i | i | . | .
CCOc1ccccc1CN1CCC(N2CCOCC2)CC1 | i | i | i | i | i | . | .
COc1ccc(C(=O)N/N=C/c2c[nH]c3ccccc23)cc1 | i | i | i | i | i | . | .
O=S(=O)(c1cc(F)ccc1F)N1CCN(c2ncccn2)CC1 | i | i | i | i | i | . | .
CC(C)C(O)(C#CCN1CCCCCC1)c1ccccc1 (centres undefined) | -11* | i | i | i | i | 94* | 87*
Brc1cccc(-c2cnc3n2CCCCC3)c1 | -7.9* | i | i | i | i | 84* | 56*
CN(Cc1ccccc1O)CC1CCCN(CCc2ccc(Cl)cc2)C1 (centres undefined) | -10* | i | i | i | i | 94* | 73*
O=C(Nc1ccc(Cl)cc1)NC1CCCC1Cc1ccco1 (centres undefined) | i | i | i | i | i | . | .
Cc1csc(NC(=O)c2sc3nc(-c4cccs4)ccc3c2N)n1 | -8.9* | 93* | i | i | i | 88* | 83*

Screening results: PubChem, Johns Hopkins Ion Channel Center
